The values that follow come from the EternaBench riboswitch data.

Usually apparent Kd stands for a dissociation constant that holds for the conditions of the assay.

The subject of this data set is MS2 coat protein. As to the kind of experiment: apparent Kd, MS2 coat protein; higher = weaker binding; RNA-MaP array. In short, it runs like this: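 RNA designs were transcribed from sequenced DNA templates on an Illumina sequencing chip and then incubated at room temperature with fluorescently labeled MS2 coat protein at 1.5 nM to 3 μM, with or without input ligand, in Tris-HCl pH 7.5 buffer containing KCl, MgCl2, BSA, DTT, tRNA and Tween20. Incubation lasted 0.8–1.5 h at the lowest protein concentrations and 10–20 min at the highest. Apparent Kd is the median of binding-curve fits made for each cluster. Designs measured on fewer than 10 clusters were excluded.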

Setting [1] is: designed as: ON switch for flavin mononucleotide, no ligand.
Where [2] appears, read: ligand present: flavin mononucleotide, designed as: ON switch for flavin mononucleotide.
The mark [3] stands for this setting: designed as: OFF switch for flavin mononucleotide, no ligand.
The mark [4] stands for this setting: ligand present: flavin mononucleotide, designed as: OFF switch for flavin mononucleotide.

For “UACAUGAGGAUCACCCAUGUGGUCAGGUUAUCCCGGACGGGAAGAAGGAUAAGAGAGUAACAUUUAUAGGAUAUUCGCCUCAUU”, the “apparent Kd” value reads like this: under setting [1], 57.8 nM; under setting [2], 48.9 nM.
On to “ACAUGAGGAUCACCCAUGUGUCUCCUUUCCAUUACGAUCUUUAGAAGGGUCCGCAAACACUCUGGACAGGAUAUAAAGUAUGGC”, for which the “apparent Kd” value came out at 13.4 nM under setting [3] and 12.2 nM under setting [4].
On to “UCUCGGUAAGGAUAUAAAGCGACUCACAUGAGGAUCACCCAUGUUGUCGUCGUGGGCACAUUAGAAGGUACCAUUC”, for which the “apparent Kd” value by setting is: under setting [3], 7.06 nM; under setting [4], 6.3 nM.
Turning to “GAGGCACGGUCGGCCGCCACUACAGCAGUGGUCCGCCAAGCGAGGUACAUGAGGAUCACCCAUGUUAGGACCGGGACCUGUUUUU”, the “apparent Kd” value by setting is: (designed as: OFF switch for tryptophan, no ligand) 24.6 nM; (ligand present: tryptophan, designed as: OFF switch for tryptophan) 73.7 nM.
In the case of “CCGCACAUGAGGAUCACCCAUGUUCCCAGUCAACUAGGAGCCAAGGAUAUCGUUCGCGAGUGCACCGAGAAGGUGGCCCAUGAA”, the “apparent Kd” value reads like this: under setting [1], 193 nM; under setting [2], 72.6 nM.
For “UUAGAUCGUGUCAGGAUAUCGGACCGGCCCGCCUCCGAGAAGGGACAUGAGGAUCACCCAUGUCACGGUCCAUU”, the “apparent Kd” value under setting [3] was 7.73 nM and the “apparent Kd” value under setting [4] was 7.84 nM.
As for “AAUAAACAGUAGAAGGCUGAUACCUACAAAAGUCGAAGACAUGAGGAUCACCCAUGUCAGUCAUCAGAGGAUAUACGUGAAUCG”, the “apparent Kd” value was determined as 12.3 nM under setting [1] and 7.49 nM under setting [2].
As for “AGAUCGCUGACCGCGGGAGAUGCGCAGGAUACCAGCCUAAUGUCCGGCCCUUGGCAGCCUGUAACAUGAGGAUCACCCAUGUGAA”, the “apparent Kd” value reads like this: (designed as: OFF switch for theophylline, no ligand) 17.1 nM; (ligand present: theophylline, designed as: OFF switch for theophylline) 31 nM.
As to “GCGCCAAGUAAGAAGGGCUCAAAGGAAAACCUAGACUUCACUACAUGAGGAUCACCCAUGUCUCAGCAGGAUAUUAUCGGUCAA”, the “apparent Kd” value was found to be 22.2 nM under setting [1] and 17.9 nM under setting [2].
Turning to “UAAGACGCAGGAUAUACAUGAGGAUCACCCAUGUGCAUACAAGUCAAGAGGUACAUAAGUAGAAGGGCGUGGAU”, the “apparent Kd” value was found to be 9.42 nM under setting [3] and 14.7 nM under setting [4].
On the same counts, the results for “UAGGUUCUAGUUUCUGCACAUGAGGAUCACCCAUGUUUAGUAAAGGAUAUCACGGUAAGUCGACGUGAGAAGGUUACGUUAGGG” are 33.6 nM and 37 nM.
“GAGCUAUCAGGAUAUACAUGAGGAUCACCCAUGUUUUUUGGAAUCAAGAGGAAUCAAUGUAGAAGGGAUCUCGA”: the “apparent Kd” value under setting [3] stood at 21.8 nM and the “apparent Kd” value under setting [4] turned out to be 28.2 nM.
Regarding “CAACACGGAGAGAAGGAAGCUGAAACGGUGCACUUAGGAUAUCUUCCGCCAGAAAACAUGAGGAUCACCCAUGUUCAGUUAACG”, the “apparent Kd” value under setting [1] is 7.82 nM and the “apparent Kd” value under setting [2] was 7.54 nM.
Turning to “UGAGAUAACGCAGGAUAUCAUGCGGCAGUGUAGUGAGAAGGGCGAAUGCAAGGGUCAGACAUGAGGAUCACCCAUGUUCAUAGC”, the “apparent Kd” value reads like this: under setting [3], 17.2 nM; under setting [4], 12.5 nM.
Turning to “GUCGGAGUGGAGAAGGCGCCAACGUAAGCGCGGCGAGGAUAUCCCUACCCUACAUGAGGAUCACCCAUGUCGACGAGAGUAUCG”, the “apparent Kd” value runs as follows: under setting [1], 11.3 nM; under setting [2], 7.99 nM.
On the same counts, the results for “ACCCGACAUGAGGAUCACCCAUGUGGUUUCGGUCGAGGAUAUUCAAUCUGAAUUAUGUAGGAAGAAGGCGAUACCC” are 173 nM and 78 nM.
Consider “GAUUUACAUGAGGAUCACCCAUGUGAGGAUAUGCCGUACAUCGCGCUCUGAGCUAGUUGCAGAAGGCACAUGAU”, for which the “apparent Kd” value is 18.9 nM under setting [3] and 18.3 nM under setting [4].
Turning to “GCCAUGUAAGGAUAUCUUAACUUGCAUCACGCGCGGAAUGGAGAGAAGGUACAUGAGGAUCACCCAUGUGAAAA”, the “apparent Kd” value worked out at 19.8 nM under setting [3] and 28 nM under setting [4].
As to “AAUUCCUGUAAGAAGGGCGAUAUACAUGAGGAUCACCCAUGUCGUUGGAUUGAAGAAAAUCAGACGCAGGAUAUUAUUGGGAAC”, the “apparent Kd” value under setting [1] was 94.3 nM and the “apparent Kd” value under setting [2] came to 40 nM.
Take “GUUGGAUUUGUGAGGAUAUGGCCGUGACAUUUGGACCAGAAGGCACAUGAGGAUCACCCAUGUAUUGAAGAACG”: the “apparent Kd” value by setting is: under setting [3], 23.3 nM; under setting [4], 53.4 nM.
